# Experimental data collected from several papers.
# Target: Fibroblast growth factor receptor 4 (FGFR4, Homo sapiens, UniProt P22455)
SMILES,read-out,mode,method,concentration,measurement,value
Cc1ccc(NC(=O)c2ccc(C)c(C(F)(F)F)c2)cc1C#Cc1nn(C2CCC(O)CC2)c2ncnc(N)c12 (centres unmarked),cell-free assay,,,10 µM,remaining signal,33%
CCN(CC)CCNC(=O)c1c(C)[nH]c(/C=C2\C(=O)Nc3ccc(F)cc32)c1C,enzyme activity,inhibitor,,10 µM,inhibition,30%
O=C1Nc2ccc(Cl)cc2C1=Cc1cc(Cl)c(O)c(Cl)c1,cell-free assay,,,0.5 µM,remaining signal,98%
CC(C)(C)c1nc2c(s1)c1nc(N)ncc1c1ccc(NS(=O)(=O)c3c(F)cccc3F)c(F)c12,enzyme activity,inhibitor,radiometric,1 µM,remaining activity,104%
CCN(CC)c1ccc(C2=NNC(=O)CC2C)cc1[N+](=O)[O-] (centres unmarked),enzyme activity,inhibitor,,10 µM,remaining activity,93%
N#CCCc1ccc2c(c1)-c1[nH]c3ccc([N+](=O)[O-])cc3c1CC(=O)N2,cell-free assay,,,0.5 µM,remaining signal,89.1%
C[C@@]1(Cc2ccc(C#N)cc2)C(=O)N(c2cc(Cl)cc(Cl)c2)c2ncc(C(=O)NC3(c4nc(C5CCC5)no4)CC3)n21,cell-free assay,,competition with immobilised ligand,1 µM,remaining binding,96%
CCCS(=O)(=O)Nc1ccc(F)c(C(=O)c2c[nH]c3ncc(-c4ccc(Cl)cc4)cc23)c1F,enzyme activity,inhibitor,,1 µM,inhibition,< 10%
COc1cc2ncnc(Nc3ccc(Oc4ccccc4)cc3C)c2cc1OC,enzyme activity,inhibitor,,1 µM,inhibition,-3%
O=C(N1CCS(=O)(=O)CC1)N1C[C@H](c2ccc(OC(F)(F)F)cc2)C[C@H](c2nc(C3CC3)no2)C1,cell-free assay,,competition with immobilised ligand,1 µM,remaining binding,100%
CNc1cccc2cc(C(=O)Nc3ccc(C(=O)O)cc3)c(=O)[nH]c12,enzyme activity,inhibitor,,10 µM,inhibition,2.6%
CNC(=O)c1cc(Oc2ccc(NC(=O)Nc3ccc(Cl)c(C(F)(F)F)c3)cc2)ccn1,enzyme activity,inhibitor,,0.3 µM,inhibition,2%
COc1cc(Cl)c(C(=O)N[C@@H](CN[C@H]2CC[C@@H](N)CC2)Cc2ccc(C#N)cc2)cc1-c1ccc(CN[C@H](C)c2ccc(C)cc2)o1,enzyme activity,inhibitor,,1 µM,remaining activity,96%
CN(C)C(=O)Cn1cc(-c2nc(C3(c4ccc(-c5cnc(N)nc5)cc4)CC3)no2)cn1,cell-free assay,,competition with immobilised ligand,1 µM,remaining binding,100%
O=C(Nc1cnn(-c2csc(C(=O)NC3COC3)c2)c1)Nc1c(F)cccc1Cl,enzyme activity,inhibitor,,5 µM,remaining activity,99.6%
Cn1nc(C(=O)NCc2ccc(C(=O)O)cc2)cc1-c1ccc2[nH]ccc2c1,cell-free assay,,competition with immobilised ligand,0.1 µM,remaining binding,100%
Cc1ccc(C(=O)NCc2ccsc2)cc1C#Cc1cn(C(C)C)c2ncnc(N)c12,enzyme activity,inhibitor,,1 µM,activity vs control,99%
Cn1cc(Cl)c2c(Oc3c(F)cc(Nc4cc(Cl)nc(N)n4)cc3F)ccnc21,cell-free assay,,competition with immobilised ligand,0.1 µM,remaining binding,86%
Cc1ccc(C(=O)Nc2ccc(CN3CCN(C)CC3)c(C(F)(F)F)c2)cc1C#Cc1cnc2cccnn12,cell-free assay,,,23.5 nM,remaining signal,49%
NS(=O)(=O)c1cc(NC(=O)C2(c3ccccc3Cl)CC2)ccc1Oc1cccc(Cl)c1,cell-free assay,,competition with immobilised ligand,1 µM,remaining binding,100%
O=C(Nc1cnn(-c2csc(C(=O)NC3COC3)c2)c1)Nc1ccccc1Cl,enzyme activity,inhibitor,,5 µM,remaining activity,88.2%
CN(C)CC#Cc1ccc(OCCCc2sc(N3CCc4cccc(C(=O)Nc5nc6ccccc6s5)c4C3)nc2C(=O)O)c(F)c1,cell-free assay,,competition with immobilised ligand,1 µM,remaining binding,100%
CC/C(=N\NC(=O)NCc1cccc(O)c1)c1ccc(O)c(C)c1O,enzyme activity,inhibitor,,0.1 µM,inhibition,3.3%
